Test results from PMC8501684 (International Journal for Parasitology: Drugs and Drug …, 2021).

Key:
[1] = tested on: Naegleria fowleri ATCC® 30808™ trophozoites; assay: In vitro activity assay; format: cell-based; details: for N. fowleri ATCC® 30808™ SI (CC50/IC50): selectivity index, CC50 J774A.1 / IC50 ATCC 30808
Outline: (§1)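 Both strains were grown axenically at 37 °C in 2% Bactocasitone with 10% FBS, penicillin G and streptomycin. Trophozoites from a 2*10^5 cells/ml stock were seeded in duplicate with serial compound dilutions in the same medium, plus a medium-only negative control. AlamarBlue (10% of medium volume) was added for 48 h at 37 °C with slight agitation, read at 570 nm […] with a 630 nm reference. Inhibitory concentrations came from non-linear regression; experiments were done in triplicate and averaged.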

[2] = tested on: Naegleria fowleri ATCC® 30215™ trophozoites; assay: In vitro activity assay; format: cell-based; details: for N. fowleri ATCC® 30215™ SI (CC50/IC50): selectivity index, CC50 J774A.1 / IC50 ATCC 30215
Outline: as §1

Cytotoxicity assay = format: cell-based; details: mouse, J774A.1 murine macrophage cells
Outline: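 J774A.1 macrophages were kept in DMEM with 10% FBS and 10 μg/mL gentamicin at 37 °C, 5% CO2. Cells from a 10^5 cells/ml stock got a range of compound concentrations plus AlamarBlue (10% of medium volume), with a medium-only negative control. Incubation was 24 h at 37 °C in 5% CO2, and CC50 was derived from the read-out.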

[3] = ref Tian et al., 2016; cited from earlier work
[4] = various species plasma; ref Tian et al., 2016; cited from earlier work

IC50 ([1]; Naegleria fowleri, ATCC30808, 48 h, read-out: N. fowleri ATCC® 30808™ IC50) [µM]	IC50 ([2]; Naegleria fowleri, ATCC30215, 48 h, read-out: N. fowleri ATCC® 30215™ IC50) [µM]	SMILES	N. fowleri ATCC® 30808™ SI (CC50/IC50) [1]	N. fowleri ATCC® 30215™ SI (CC50/IC50) [2]	CC50 at 24 h (Cytotoxicity assay) [µM]	half-life [3]	pharmacokinetic profile [3]	tissue distribution [3]	protein binding to plasma [4]
0.121 ± 0.032	0.166 ± 0.026	C[C@@H]1[C@H](O)[C@@H](C)/C=C/C=C/C=C/C=C/C=C/C=C/C=C/[C@H](O[C@@H]2O[C@H](C)[C@@H](O)[C@H](N)[C@@H]2O)C[C@@H]2O[C@](O)(C[C@@H](O)C[C@@H](O)[C@H](O)CC[C@@H](O)C[C@@H](O)CC(=O)O[C@H]1C)C[C@H](O)[C@H]2C(=O)O [Amphotericin B]	≥1652.893	≥1204.819	≥ 200				
		CCCCC1OC(=O)c2cc(Br)ccc21 (stereo not drawn) [Br-NBP, 3-butyl-6-bromo-1(3H)-isobenzofuranone]				short half-life	good dose-linear pharmacokinetic profile	wide tissue distribution	different degree protein binding to various species plasma
		CCCCCCCCCCCCCCCCOP(=O)([O-])OCC[N+](C)(C)C [Miltefosine]	3.301	1.568	128 ± 8.85				
